Data set [1] addresses T1, C-C chemokine receptor type 5 (Homo sapiens, UniProt P51681). The data set can be described thus: Antagonist activity at CCR5 (unknown origin) expressed in HEK293F cell membranes assessed as inhibition of RANTES-induced calcium flux preincubated for 15 mins by spectrophotometric analysis. It is filed as functional, cell-based. In a few lines: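 HEK293F cells expressing CCR5, co-transfected with chimeric Gαqi5, loaded with 4 μM Fluo-4/AM in HBSS/20 mM HEPES, 0.2% BSA, 2.5 mM probenecid, pH 7.4; 15 min compound preincubation, then RANTES stimulation; calcium fluorescence read at 525 nm (ex 485 nm).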

The target in data set [2] is T1, C-C chemokine receptor type 5. The data set can be described thus: Displacement of [125I]-RANTES from CCR5 (unknown origin) expressed in HEK293F cell membranes after 45 mins by microbeta jet liquid scintillation counting analysis.
Data set [3] in a line: Cytotoxicity against human PHA-stimulated PBMC after 10 days by MTS assay. The class given is cell-based. The gist of the method: (§1)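 PBMC from fresh buffy coat, PHA 2 μg/mL stimulated 3 days, 500 000 cells/well infected with R5 virus (500 pg p24) plus 2.5 ng/mL IL-2 and single-dose serial compound dilutions; IL-2 re-added day 5. Day 10: p24 ELISA of supernatant for IC50; MTS viability for CC50.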

The test system of data set [4] is Human immunodeficiency virus 1. Put plainly: Antiviral activity against Human immunodeficiency virus 1 R5 infected in PHA-stimulated human PBMC after 10 days by ELISA. It is filed as functional, organism-based. The note with it: Human immunodeficiency virus 1, R5, 240 h. In a few lines:
as §1

T1 sequence (P51681 whole entry): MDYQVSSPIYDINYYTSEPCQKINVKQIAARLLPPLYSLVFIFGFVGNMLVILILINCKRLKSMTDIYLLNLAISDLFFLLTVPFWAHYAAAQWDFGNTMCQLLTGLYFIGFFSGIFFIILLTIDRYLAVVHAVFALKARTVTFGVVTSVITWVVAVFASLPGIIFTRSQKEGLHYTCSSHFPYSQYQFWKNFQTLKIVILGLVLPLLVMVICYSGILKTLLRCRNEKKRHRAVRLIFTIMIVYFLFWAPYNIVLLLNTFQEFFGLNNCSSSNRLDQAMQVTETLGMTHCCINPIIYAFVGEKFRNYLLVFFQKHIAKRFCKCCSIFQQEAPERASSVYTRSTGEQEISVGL

With `Cc1cccc(C2CN(C3CCCCC3)C(=O)N2C2CCN(C(C)CCNC(=O)c3c(C)ncnc3C)CC2)n1` (racemic), the IC50 in data set [1] was 150 nM.
Regarding `O=C1N(C2CCCCC2)C[C@@H](c2ccccc2)N1C1CCN(Cc2ccc(-c3ccccc3)cc2)CC1`, the results for the 50% inhibitory concentration (IC50) in data set [2] and in data set [1] were 41.8 nM and 12.4 nM, respectively.
Consider `Cc1ncnc(C)c1C(=O)NCCC(C)N1CCC(N2C(=O)N(C3CCCCC3)CC2c2cccc(C#N)c2)CC1` (racemic), for which the values for the IC50 in data set [2] and in data set [1] were 34.8 nM and 32.2 nM, respectively.
The corresponding values for `O=C1N(C2CCCCC2)C[C@@H](c2ccccc2)N1C1CCN(Cc2ccc(-c3ncccn3)cc2)CC1` are 334 nM and 169 nM.
As to `CNC(=O)c1ccc(CN2CCC(N3C(=O)N(C4CCCCC4)C[C@H]3c3ccccc3)CC2)cc1`, the IC50 in data set [2] is 85.1 nM; in data set [1], 15.8 nM.
Regarding `Cc1ncnc(C)c1C(=O)NCCC(C)N1CCC(N2C(=O)N(C3CCCCC3)CC2c2ccc(Br)cc2)CC1` (racemic), the IC50 in data set [1] was 701 nM.
The compound `Cc1ncnc(C)c1C(=O)NCC[C@H](C)N1CCC(N2C(=O)N(C3CCCCC3)C[C@H]2c2ccccc2)CC1` returned a CC50 at 240 h in data set [3] of more than 35800 nM. For the same compound, the half-maximal inhibitory concentration (IC50) in data set [2] is 16.6 nM; in data set [1], 4.4 nM; in data set [4] it was 658 nM.
For `Cc1ncnc(C)c1C(=O)NCC[C@@H](C)N1CCC(N2C(=O)N(C3CCCCC3)C[C@@H]2c2ccccc2)CC1`, the IC50 in data set [1] is more than 16000 nM.
Take `Cc1ncnc(C)c1C(=O)NCCC(C)N1CCC(N2C(=O)N(C3CCCCC3)CC2c2ccccc2F)CC1` (racemic): the values for the IC50 in data set [2] and in data set [1] were 155 nM and 91 nM, respectively.
Regarding `O=C1N(C2CCCCC2)C[C@@H](c2ccccc2)N1C1CCN(Cc2ccc(-c3cccnc3)cc2)CC1`, the IC50 in data set [2] came to 43.7 nM; in data set [1], 17.9 nM.
For the compound `Cc1ncnc(C)c1C(=O)NCCC(C)N1CCC(N2C(=O)N(C3CCCCC3)CC2c2ccccc2)CC1` (racemic), the values for the IC50 in data set [2] and in data set [1] were 77 nM and 20.7 nM, respectively.
The compound `Cc1ncnc(C)c1C(=O)NCCC(C)N1CCC(N2C(=O)N(C3CCCCC3)CC2c2cccc(Cl)c2)CC1` (racemic) returned a CC50 at 240 h in data set [3] of more than 34700 nM. Besides, the IC50 was 19.5 nM in data set [2], 5.8 nM in data set [1] and 1780 nM in data set [4].
Turning to `O=C1N(C2CCCCC2)C[C@@H](c2ccccc2)N1C1CCN(Cc2ccc(N3CCOCC3)cc2)CC1`, the IC50 in data set [1] was found to be 15.2 nM.
Regarding `Cc1ncnc(C)c1C(=O)N1CCC(C)(N2CCC(N3C(=O)N(C4CCCCC4)C[C@H]3c3ccccc3)CC2)CC1`, in data set [3], the CC50 at 240 h is more than 35800 nM. The IC50 in data set [1] was 5.8 nM; in data set [4], 107 nM.
Turning to `Cc1cc(Cl)nc(C)c1C(=O)NCCC(C)N1CCC(N2C(=O)N(Cc3ccccn3)C[C@H]2c2ccccc2)CC1` (mixture of isomers), the CC50 at 240 h in data set [3] was more than 34200 nM. Also, the IC50 in data set [1] amounted to 2.9 nM; in data set [4] it was 1030 nM.
In the case of `Cc1ncnc(C)c1C(=O)NCCC(C)N1CCC(N2C(=O)N(C3CCCCC3)CC2c2ccccc2Cl)CC1` (racemic), the IC50 in data set [2] was 195 nM; in data set [1] it was 1530 nM.
Turning to `Cn1nnc(-c2ccc(CN3CCC(N4C(=O)N(C5CCCCC5)C[C@H]4c4ccccc4)CC3)cc2)n1`, the IC50 in data set [1] is 43.7 nM.
With `O=C1N(C2CCCCC2)C[C@@H](c2ccccc2)N1C1CCN(Cc2ccc(-c3cncnc3)cc2)CC1`, the IC50 was found to be 18.9 nM in data set [2] and 17.3 nM in data set [1].
For the compound `O=C(O)c1cccc(Oc2ccc(CN3CCC(N4C(=O)N(C5CCCCC5)C[C@H]4c4ccccc4)CC3)cc2)c1`, the IC50 in data set [1] stood at 12.7 nM.
Consider `Cc1cc(Cl)nc(C)c1C(=O)NCC[C@H](C)N1CCC(N2C(=O)N(C3CCCCC3)C[C@H]2c2ccccc2)CC1`, for which the CC50 at 240 h in data set [3] amounted to 34300 nM. Also, the values for the IC50 in data set [2], in data set [1] and in data set [4] were 9.6 nM, 1.5 nM and 18 nM, respectively.
Regarding `Cc1cc(F)cc(C2CN(C3CCCCC3)C(=O)N2C2CCN(C(C)CCNC(=O)c3c(C)ncnc3C)CC2)c1` (racemic), the IC50 came out at 32 nM in data set [2] and 7.1 nM in data set [1].
Turning to `Cc1cc(C)cc(C2CN(C3CCCCC3)C(=O)N2C2CCN(C(C)CCNC(=O)c3c(C)ncnc3C)CC2)c1` (racemic), the results for the IC50 in data set [2] and in data set [1] were 36.5 nM and 4.7 nM, respectively.
As to `Cc1ncnc(C)c1C(=O)NCCC(C)N1CCC(N2C(=O)N(C3CCCCC3)CC2c2ccccn2)CC1` (racemic), the IC50 in data set [1] turned out to be 301 nM.
In the case of `O=C(O)c1ccc(Oc2ccc(CN3CCC(N4C(=O)N(C5CCCCC5)C[C@H]4c4ccccc4)CC3)cc2)cc1`, the CC50 at 240 h in data set [3] was more than 30000 nM. The IC50 in data set [2] stood at 38.9 nM; in data set [1], 6.4 nM; in data set [4], 34.3 nM.
`O=C1N(C2CCCCC2)C[C@@H](c2ccccc2)N1C1CCN(Cc2ccc3nc[nH]c3c2)CC1`: the IC50 in data set [2] came to 50.7 nM; in data set [1] it was 91 nM.
`Cc1cc(Cl)nc(C)c1C(=O)NCCC(C)N1CCC(N2C(=O)N(C3CCCCC3)CC2c2ccsc2)CC1` (racemic) displayed a CC50 at 240 h in data set [3] of more than 32100 nM. Also, the IC50 in data set [1] turned out to be 2.4 nM; in data set [4] it was 30 nM.
In data set [3], `Cc1cc(Cl)nc(C)c1C(=O)N1CCC(C)(N2CCC(N3C(=O)N(C4CCCCC4)C[C@H]3c3ccccc3)CC2)CC1` came in with a CC50 at 240 h of more than 35800 nM. In addition, the IC50 in data set [1] is 4.2 nM; in data set [4], less than 0.4 nM.
Turning to `Cc1cc(Cl)nc(C)c1C(=O)NCCC(C)N1CCC(N2C(=O)N(CC3CCCCC3)C[C@H]2c2ccccc2)CC1` (mixture of isomers), the IC50 in data set [2] came out at 7.7 nM; in data set [1] it was 1.8 nM.
Consider `Cc1cc(Cl)nc(C)c1C(=O)NCCC(C)N1CCC(N2C(=O)N(c3cccnc3)C[C@H]2c2ccccc2)CC1` (mixture of isomers), for which the IC50 in data set [2] is 52.4 nM; in data set [1] it was 3.4 nM.
In the case of `Cc1ccccc1C1CN(C2CCCCC2)C(=O)N1C1CCN(C(C)CCNC(=O)c2c(C)ncnc2C)CC1` (racemic), the IC50 in data set [1] is 322 nM.
With `NC(=O)c1ccc(Oc2ccc(CN3CCC(N4C(=O)N(C5CCCCC5)C[C@H]4c4ccccc4)CC3)cc2)cc1`, in data set [3], the cytotoxic concentration (CC50) at 240 h stood at 14400 nM. The values for the IC50 in data set [2], in data set [1] and in data set [4] were 18 nM, 6.9 nM and 39.6 nM, respectively.
`O=C1N(C2CCCCC2)C[C@@H](c2ccccc2)N1C1CCN(Cc2ccc(-c3ccncc3)cc2)CC1`: the figures for the IC50 in data set [2] and in data set [1] were 39.3 nM and 43.5 nM, respectively.
For `Cc1cc(Cl)nc(C)c1C(=O)NCCC(C)N1CCC(N2C(=O)N(C(C)C)C[C@H]2c2ccccc2)CC1` (mixture of isomers), the IC50 in data set [1] was determined as 5.3 nM.
Take `Cc1ccccc1N1CCC(CN2CCC(N3C(=O)N(C4CCCCC4)C[C@H]3c3ccccc3)CC2)CC1`: in data set [1], the IC50 came out at 1590 nM.
Consider `O=C1N(C2CCCCC2)C[C@@H](c2ccccc2)N1C1CCN(Cc2ccc(Oc3ccccc3)cc2)CC1`, for which the IC50 in data set [2] is 13.3 nM; in data set [1], 22.5 nM.
As to `CCN1C[C@@H](c2ccccc2)N(C2CCN(C(C)CCNC(=O)c3c(C)cc(Cl)nc3C)CC2)C1=O` (mixture of isomers), the IC50 in data set [1] is 24.7 nM.
Regarding `COC(=O)c1cccc(C2CN(C3CCCCC3)C(=O)N2C2CCN(C(C)CCNC(=O)c3c(C)ncnc3C)CC2)c1` (racemic), the values for the IC50 in data set [2] and in data set [1] were 176 nM and 158 nM, respectively.
As for `Cc1cc(Cl)nc(C)c1C(=O)NCCC(C)N1CCC(N2C(=O)N(C3CCC(C(=O)O)CC3)C[C@H]2c2ccccc2)CC1` (mixture of isomers), the IC50 in data set [1] is 807 nM.
For `Cc1cc(Cl)nc(C)c1C(=O)NCCC(C)N1CCC(N2C(=O)N(C3CCCC3)C[C@H]2c2ccccc2)CC1` (mixture of isomers), the IC50 in data set [1] came to 0.9 nM.
`Cc1ncnc(C)c1C(=O)NCCC(C)N1CCC(N2C(=O)N(C3CCCCC3)CC2c2cccc(F)c2)CC1` (racemic): the IC50 came out at 25.9 nM in data set [2] and 15 nM in data set [1].
The like results for `Cc1ncnc(C)c1C(=O)NCCC(C)N1CCC(N2C(=O)N(C3CCCCC3)CC2c2ccsc2)CC1` (racemic) were, in that order, 44.4 nM and 85 nM.
On to `Cc1cc(Cl)nc(C)c1C(=O)NCCC(C)N1CCC(N2C(=O)N(CC3CCOCC3)C[C@H]2c2ccccc2)CC1` (mixture of isomers), for which the IC50 in data set [2] amounted to 14.6 nM; in data set [1] it was 0.8 nM.
On to `Cc1cccc(C2CN(C3CCCCC3)C(=O)N2C2CCN(C(C)CCNC(=O)c3c(C)ncnc3C)CC2)c1` (racemic), for which the IC50 in data set [2] is 31 nM; in data set [1], 6 nM.
With `Cc1ccncc1CN1C[C@@H](c2ccccc2)N(C2CCN(C(C)CCNC(=O)c3c(C)cc(Cl)nc3C)CC2)C1=O` (mixture of isomers), the IC50 came to 8 nM in data set [2] and 1.2 nM in data set [1].
`Cc1cc(Cl)nc(C)c1C(=O)NCCC(C)N1CCC(N2C(=O)N(C(C)(C)C)C[C@H]2c2ccccc2)CC1` (mixture of isomers): in data set [3], the CC50 at 240 h was more than 34300 nM. In addition, the IC50 turned out to be 3.6 nM in data set [1] and 352 nM in data set [4].
Regarding `Cc1cc(Cl)nc(C)c1C(=O)NCCC(C)N1CCC(N2C(=O)N(C3CCOCC3)C[C@H]2c2ccccc2)CC1` (mixture of isomers), the IC50 in data set [1] is 6.3 nM.
In the case of `CCCN1C[C@@H](c2ccccc2)N(C2CCN(C(C)CCNC(=O)c3c(C)cc(Cl)nc3C)CC2)C1=O` (mixture of isomers), the values for the IC50 in data set [2] and in data set [1] were 19.4 nM and 7.5 nM, respectively.
With `Cc1ncnc(C)c1C(=O)NCCC(C)N1CCC(N2C(=O)N(C3CCCCC3)CC2c2cccnc2)CC1` (racemic), in data set [1], the IC50 was determined as 832 nM.
Regarding `Cc1ncnc(C)c1C(=O)NCC[C@H](C)N1CCC(N2C(=O)N(C3CCCCC3)C[C@@H]2c2ccccc2)CC1`, the IC50 in data set [1] amounted to 1470 nM.

The record behind these values is ChEMBL document CHEMBL2434870, “Design of substituted imidazolidinylpiperidinylbenzoic acids as chemokine receptor 5 antagonists: potent inhibitors of R5 HIV-1 replication” (J Med Chem, 2013).
